From PubChem
dFosB activator: enhances mouse delta FosB homodimer DNA binding | actives 0.99% (n = 340,000) | purified delta FosB, TAMRA-CDK5 oligo fluorescence polarization; percent of positive-control signal above neutral wells | activation, % at 25 µM | P13346;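 active means mean activation above about 17%, with every replicate also reaching it, limit read from the data, passing the limit was not always enough; inconclusive means only one of the two conditions met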
Target sequence (P13346 whole entry, looked up): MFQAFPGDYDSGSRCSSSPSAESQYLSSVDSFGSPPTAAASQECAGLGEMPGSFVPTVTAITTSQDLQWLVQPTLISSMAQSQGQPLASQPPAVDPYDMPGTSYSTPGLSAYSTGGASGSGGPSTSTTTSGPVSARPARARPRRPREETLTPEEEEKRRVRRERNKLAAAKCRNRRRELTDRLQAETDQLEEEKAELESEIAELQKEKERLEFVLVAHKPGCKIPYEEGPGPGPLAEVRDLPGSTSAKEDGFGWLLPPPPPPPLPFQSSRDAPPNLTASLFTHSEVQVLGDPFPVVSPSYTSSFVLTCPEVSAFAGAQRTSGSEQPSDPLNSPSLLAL
HIV Env fusion: blocks HIV Env-driven cell-cell fusion | HeLa-JRFL Env/CEM21 cell fusion, luciferase | inhibition, % at 12.3 µM | actives 1.1% (n = 360,000) | AID 651610;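 active means mean replicate inhibition score of at least 50 and every replicate individually at or above 50; inconclusive means only one of the two criteria met; inactive means mean below 50 and not all replicates reaching 50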;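 further: 0% = plate neutral controls and 100% = maraviroc near 300 nM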
Cneo AK release: Cryptococcus neoformans lysis via adenylate kinase release. C. neoformans lysis, adenylate kinase release luminescence, 4 h; normalised: neutral wells 0, clomiphene wells 100. actives 0.2% (n = 360,000). lysis activity, % at 15 µM;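 active means mean lysis activity across replicates of at least 80%, whatever share of replicates individually reach that level; inactive means mean lysis activity below 80%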
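Material – log-phase Cryptococcus neoformans yeast cells · Input – 5 × 10^6 yeast cells/mL · Medium – fresh YPD growth medium · Doses – single compound concentration per well · Timing – static 4 h at 37 °C with compound, 1 h detection · Detection – adenylate kinase release luminescence · Read-out – signal increase indicating cell lysis · Control set – Clomiphene as positive lysis control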
miR-122 sensor: blocks miR-122 activity in Huh7 sensor cells; Huh7 miR-122 Renilla luciferase sensor, 48 h; neutral wells = 0, positive control = 100; activation (reporter increase), % at 12.5 µM; actives 0.3% (n = 340,000);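 active means mean replicate activation score at least 90 and every replicate individually at or above 90; inconclusive means only one of the two criteria met; inactive means neither criterion met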;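 further: higher luciferase means less miR-122 activity so hits act as miR-122 inhibitors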
GSIS activator: primary screen for activators of insulin secretion dependent on glucose, INS-1E cells, GLuc reporter luminescence. AID 743287. actives 0.61% (n = 370,000). activation, % at 16.6 µM. INS-1E GLuc reporter insulin secretion, 2-3 h;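 active means lowest replicate activation of at least 40%, so every replicate reaches that level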;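 further: 0% = median of neutral control wells and 100% = median of IBMX positive control wells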
Rtt109 HAT inh: inhibitors of Candida albicans Rtt109/Vps75 histone acetyltransferase; actives 0.16% (n = 330,000); inhibition, % at 34.9 µM; purified Rtt109/Vps75, ThioGlo CoA-SH fluorescence, 4 h; Q5AAJ8; AID 540336;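 active means inhibition of at least 50% in every replicate; inconclusive means best replicate reaches 50% inhibition but some replicates fall short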
Target sequence (Q5AAJ8 whole entry, looked up): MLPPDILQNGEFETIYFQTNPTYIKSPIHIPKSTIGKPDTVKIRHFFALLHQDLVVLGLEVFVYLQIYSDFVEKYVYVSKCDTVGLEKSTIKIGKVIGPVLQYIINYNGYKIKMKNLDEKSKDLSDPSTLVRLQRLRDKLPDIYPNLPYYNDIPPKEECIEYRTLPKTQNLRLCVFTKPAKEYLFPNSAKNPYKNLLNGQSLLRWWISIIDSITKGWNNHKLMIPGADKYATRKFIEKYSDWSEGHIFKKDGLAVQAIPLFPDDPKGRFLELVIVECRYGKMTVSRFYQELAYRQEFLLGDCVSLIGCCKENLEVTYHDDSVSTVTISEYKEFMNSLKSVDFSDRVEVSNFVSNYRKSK
Starred values were filed as active, the others as inactive; ? = inconclusive; · = no result shown; ! = not active in a repeat; [ ] = another dose, or the depositor's remark. Most compounds without a hit are left out; they make up all but 2.4% or so of the library.

SMILES | dFosB activator | HIV Env fusion | Cneo AK release | miR-122 sensor | GSIS activator | Rtt109 HAT inh
COCCNC(=O)C[C@H]1C=C[C@H](NC(=O)NC2CCCCC2)[C@@H](CO)O1 | · | 6[16.7 µM] | 3 | -2[16.7 µM] | 17 | ·
CS(=O)(=O)N1CCCCC1c1cc(C(=O)Nc2cccc(C#N)c2)no1 (stereo not given) | · | 13 | 2 | -7 | 41* | ·
CCOC(=O)[C@@H]1[C@H]2COc3cc(OC)ccc3[C@H]2N2C(=O)N(c3ccc(C(F)(F)F)cc3)C(=O)[C@]12C | 5 | 109* | -4 | -2 | -29 | 0
N#Cc1c(N)nc(SCc2ccccn2)c(C#N)c1-c1cccs1 | -23 | 56* | -1 | -9 | -16 | 9
Cc1nc(NC(=O)C2CC2)sc1C(=O)Nc1ccccc1Cl | -3 | -60 | -1 | -4 | 21 | 5
O=C(c1ccccn1)N1CC2(C1)[C@H](c1ccccc1)[C@@H](CO)N2Cc1cccnc1 | · | · | · | · | 7 | ·
CCOc1ncccc1C(=O)OCC(=O)c1ccc(Br)s1 | -11 | 2 | · | -5 | 4 | 22
COc1ccc(-n2c(CNc3ccc(C)cc3)nnc2SCc2ccccc2)cc1 | -10 | 11 | · | · | -34 | 1
C[C@@H]1CN([C@@H](C)CO)C(=O)c2cc(-c3cccc(F)c3)cnc2O[C@H]1CN(C)C(=O)C1CC1 | · | -8[16.7 µM] | · | 3[16.7 µM] | -7 | ·
COc1cccc(OC)c1C(=O)OCC(=O)NCC(C)C | -3 | -25 | · | · | 43* | -4
COc1cc(Br)cc(/C=N/NC(=O)Cc2ccccc2)c1O | 8 | 8 | · | · | 5 | -1
C[C@H]1CCCCO[C@H](CN(C)C(=O)Nc2ccccc2)[C@@H](C)CN([C@@H](C)CO)C(=O)c2cc(NS(=O)(=O)c3cccs3)ccc2O1 | · | -12[16.7 µM] | 3 | 13[16.7 µM] | -37 | ·
CC(C)N(Cc1nc(-c2ccccc2)no1)C(=O)CN(C)S(=O)(=O)c1ccc(Br)cc1 | -7 | 70* | 6 | · | · | 3
O=C(c1ccccn1)N1CC(=O)N2[C@H](CO)[C@H](c3ccc(C#Cc4ccccc4)cc3)[C@@H]2C1 | · | · | · | · | -13 | ·
O=C(C1CCC1)N1CC2(C1)[C@H](c1ccccc1)[C@@H](CO)N2CCC(F)(F)F | · | · | · | · | 8 | ·
COC(CN(C(=O)CCl)C(C(=O)NC1CCCCC1)c1ccccc1C)OC (stereo not given) | -6 | 59* | · | · | -18 | 8
COc1ccc(N(C(=O)CCl)C(C(=O)NCCc2ccccc2)c2cccs2)cc1 (stereo not given) | -6 | · | 2 | -19 | 53* | 10
O=C(CCc1nnc(C2(c3ccc(Cl)cc3)CCC2)o1)NCCCn1cccn1 | 0 | 2 | · | · | 17 | 50*
O=C(C[C@H]1C[C@H]2c3cc(NC(=O)NC4CCCCC4)ccc3O[C@H]2[C@@H](CO)O1)NCc1ccncc1 | · | -5[16.7 µM] | -3 | 3[16.7 µM] | 4 | ·
COCc1cc(C)nc(OCC(=O)N/N=C/c2ccc(-c3cc([N+](=O)[O-])ccc3C)o2)c1C#N | 10 | 64* | 0 | -4 | · | 0
COc1ccc(S(=O)(=O)Nc2ccc3c(c2)C(=O)N([C@@H](C)CO)C[C@H](C)[C@@H](CN(C)C(=O)C2CCCCC2)OCCCC[C@@H](C)O3)cc1 | · | 5[16.7 µM] | 1 | -14[16.7 µM] | -31 | ·
CC[C@@]1(C(=O)OC)N[C@H](CN(C)C(C)=O)[C@@H]2C(=O)N(Cc3ccccc3)C(=O)[C@@H]21 | 0 | 18 | 0 | · | 24 | 11
CCOC(=O)c1oc2cc(O)cc(C)c2c1C | 3 | · | -4 | · | 40* | -2
CN(C[C@H](Cc1ccccc1)N(C[C@H](Cc1ccccc1)N(CCC(C)(C)C)N=O)N=O)N=O | 0 | 62* | 1 | 2 | -14 | 10
CNC[C@@H]1OCCCC[C@@H](C)Oc2ccc(NS(=O)(=O)c3ccc(OC)cc3)cc2C(=O)N([C@@H](C)CO)C[C@H]1C | · | 6[16.7 µM] | · | -5[16.7 µM] | 14 | ·
SMILES | dFosB activator | HIV Env fusion | Cneo AK release | miR-122 sensor | GSIS activator | Rtt109 HAT inh
CN1CCN(C2=Nc3cc(Cl)ccc3Nc3ccccc32)CC1 | -1 | 41 | 1 | -3 | · | 2
CC(C)C#Cc1cnc2c(c1)C(=O)N([C@H](C)CO)C[C@H](C)[C@@H](CN(C)C(=O)c1ccc3c(c1)OCO3)O2 | · | 11[16.7 µM] | 7 | 0[16.7 µM] | -13 | ·
COC(=O)[C@]12C[C@H](CC(=O)NCCC(C)C)C(=O)N(CCC3=CCCCC3)C1=C[C@H](C(C)(C)C)O[C@@H]2C | · | 59* | · | · | · | ·
COc1ccccc1-c1ccc2c(c1)O[C@@H](CN(C)C(=O)c1ccncc1)[C@H](C)CN([C@@H](C)CO)S2(=O)=O | · | -46[16.7 µM] | -1 | 11 | -3 | ·
COc1ccc(CC(=O)Nc2cccc(-c3ccc4nnc(C)n4n3)c2)cc1OC | 73* | 13 | · | -3 | 3 | 4
COc1ccccc1-n1cnc2sc(C)c(C)c2c1=O | -2 | 1 | 0 | -11 | 59* | 6
CN(C)C(=O)C[C@@H]1C[C@@H]2c3cc(NS(=O)(=O)c4ccc(F)cc4)ccc3O[C@@H]2[C@@H](CO)O1 | · | 70*[16.7 µM] | 2 | 2[16.7 µM] | -4 | ·
COc1ccc(C(=O)c2cnc3ccccc3c2-c2ccccc2)cc1 | -8 | 91* | -1 | 13 | · | 5
O=C(Nc1cccc(Cl)c1)Nc1nc(-c2ccc(Cl)cc2)cs1 | 2 | · | · | -12 | 128* | 3
CNC[C@H]1OCCCC[C@H](C)Oc2ccc(NC(=O)NC3CCCCC3)cc2C(=O)N([C@H](C)CO)C[C@H]1C | · | 15[16.7 µM] | -1 | -4[16.7 µM] | -2 | ·
O=C(c1ccco1)N1CCCC(c2nc(-c3ccc(S(=O)(=O)NCc4ccccc4)cc3)no2)C1 (stereo not given) | -8 | 65* | · | 20 | · | 1
C[C@@H]1CN([C@@H](C)CO)C(=O)c2cc(NS(=O)(=O)c3ccc(Cl)cc3)ccc2O[C@@H](C)CCCCO[C@H]1CN(C)S(=O)(=O)c1cccs1 | · | -18[16.7 µM] | -1 | 7[16.7 µM] | 1 | ·
COc1ccc(C(=O)CSc2nnc(CNc3ccc(C)cc3C)o2)cc1 | -1 | ? | 5 | -2 | 59* | 3
C[C@@H]1CN([C@@H](C)CO)C(=O)c2cc(C#CCN(C)C)cnc2O[C@H]1CN(C)C(=O)c1cccnc1 | · | -3[16.7 µM] | 1 | -13[16.7 µM] | 29 | ·
Cc1onc(-c2ccccc2)c1C(=O)NC(=S)Nc1sc2c(c1C#N)CCCC2 | -17 | -37 | · | · | 20 | -8
Nc1c(C(=O)Nc2ccc3c(c2)OCCO3)nnn1Cc1ccc(Cl)cc1 | -5 | -167 | -1 | 15 | 45* | -3
Cc1nnc(SCC(=O)Nc2ccccc2F)n1Cc1ccco1 | 3 | -11 | 5 | 0 | -7 | -10
Cc1cccc(-n2ncc3c2CCCC3NC(=O)c2cccs2)c1C (stereo not given) | · | 1 | · | · | -21 | ·
C[C@H]1CCCCO[C@H](CN(C)C(=O)Nc2ccc(C(F)(F)F)cc2)[C@@H](C)CN([C@@H](C)CO)C(=O)c2cc(NS(=O)(=O)c3ccc(F)cc3)ccc2O1 | · | 78*[16.7 µM] | -4 | 0[16.7 µM] | -12 | ·
CCC12C(=O)C(CC)(C(c3ccccc3)=C1c1ccccc1)[C@@H]1C(=O)N(c3ccc(C)cc3)C(=O)C12 (stereo not given in full) | 6 | 92* | · | · | 1 | 7
